High-throughput results from PubChem.
PfGluPho inh – PfG6PD (Plasmodium falciparum) enzyme inhibition; PfGluPho enzyme, NADPH resazurin-diaphorase fluorescence; AID 504690; 350,000 tested, 0.78% active; inhibition, % at 20 µM;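 active = inhibition reaching at least a set limit at 20 µM in the primary screen, cut at about 59% in these data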;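 also: 0% = DMSO wells with substrate and 100% = DMSO wells lacking glucose-6-phosphate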
Apaf-1 inh – inhibitors of human Apaf-1 apoptosome; AID 489030; inhibition, % at 20 µM; 330,000 tested, 0.71% active; reconstituted apoptosome caspase-3 activity, DEVD-Rh110 fluorescence; active = inhibition of at least 40% at 20 µM;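 also: plate controls were DMSO wells for no effect and DEVD-CHO caspase inhibitor wells for full effect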
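Material: biochemical Apaf-1 apoptosome reconstitution. Medium: Hepes buffer, pH 7.5. Also added: cytochrome c activation, bis-DEVD rhodamine 110 substrate. Timing: 30 min compound preincubation, 50 min activation, room temperature. Measured by: rhodamine 110 fluorescence at Ex 480/Em 540 nm.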
EBNA-1 inhibitor – blocks EBNA-1 binding to DNA; inhibition, % at 14.8 µM; EBNA-1 DNA binding, fluorescence polarization; 300,000 tested, 0.34% active; in the data active = inhibition above about 28%
M18AAP inhibitor – PfM18AAP enzyme inhibition; recombinant PfM18AAP, H-Glu-NHMec fluorogenic cleavage; inhibition, % at 7.35 µM; 290,000 tested, 1.2% active; AID 1822;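 active = inhibition above the campaign mean inhibition over all tested compounds plus 3 SD, cut at about 28% in these data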;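 also: 0% = plate median of test compound wells and 100% = 2 mM ZnCl2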
UBC13 polyUb – inhibitors of human UBC13 polyubiquitin chain formation. P61088. TR-FRET. inhibition, % at 20 µM. 330,000 tested, 0.47% active. AID 485273; in the data active = inhibition above about 45%, passing the limit was not always enough
Target sequence (P61088 whole entry, looked up): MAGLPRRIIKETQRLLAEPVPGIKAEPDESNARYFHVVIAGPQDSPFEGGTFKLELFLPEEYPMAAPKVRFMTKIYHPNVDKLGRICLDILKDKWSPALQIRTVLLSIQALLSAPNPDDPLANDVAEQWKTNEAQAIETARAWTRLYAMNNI
ZTA DNA inh – ZTA (EBV) inhibition in EBNA-1 counter-screen; P03206; ZTA-DNA binding, fluorescence polarization; inhibition, % at 11 µM; 320,000 tested, 0.15% active; AID 2234; in the data active = inhibition above about 33%
Target sequence (P03206 whole entry, looked up): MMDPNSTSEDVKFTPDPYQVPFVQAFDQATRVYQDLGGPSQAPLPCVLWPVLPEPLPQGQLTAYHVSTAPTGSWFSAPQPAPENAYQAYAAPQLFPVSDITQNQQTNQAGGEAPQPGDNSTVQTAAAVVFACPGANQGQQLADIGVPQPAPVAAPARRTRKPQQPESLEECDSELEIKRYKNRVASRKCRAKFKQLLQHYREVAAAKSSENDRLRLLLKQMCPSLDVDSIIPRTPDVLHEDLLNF
PfGluPho conf – confirmation of Plasmodium falciparum G6PD inhibitors; AID 504753; 2,400 tested, 34% active; shares compounds with PfGluPho inh; recombinant PfGluPho, NADPH-diaphorase-resazurin fluorescence; inhibition, % at 20 µM;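 active = inhibition of at least 50% at 20 µM in any single replicate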;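 also: 0% = DMSO with substrate and 100% = DMSO lacking glucose-6-phosphate substrate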
Diaph ctr 10uM – inhibits diaphorase or oxidizes, flagging false PfG6PD hits; shares compounds with PfGluPho inh; diaphorase-coupled resazurin reduction, fluorescence, NADPH 10 uM; inhibition, % at 20 µM; 820 tested, 39% active; AID 504862;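 active = average inhibition reaching 50% or more with the compound at 20 µM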;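 also: resorufin red fluorescence formed as diaphorase reduces resazurin using NADPH; 0% = DMSO with enzyme and 100% = DMSO without enzyme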
Diaph ctr 30uM – inhibits diaphorase or oxidizes, flagging false PfG6PD hits. shares compounds with PfGluPho inh. Diaphorase/resazurin coupled assay, resorufin fluorescence, 30 uM NADPH. inhibition, % at 20 µM. 820 tested, 29% active;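 active = inhibition averaging 50% or more, tested at 20 µM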;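 also: 0% = DMSO with enzyme and 100% = DMSO wells lacking diaphorase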
Starred values were filed as active, the others as inactive. The list is not random: actives were taken first. Their share in the collection is about 2.9%.

Results for CCC(O)(Cc1ccccn1)Cc1ccccn1 ?
PfGluPho inh: 10

Results for O=C(O)c1cccc(C(=O)O)n1 ?
Apaf-1 inh: -2; M18AAP inhibitor: 8; UBC13 polyUb: -24

Results for CC(C)N(C(=O)[C@H]1C[C@H](CC(=O)NCCN2CCOCC2)C(=O)N2CCc3c([nH]c4ccc(Cl)cc34)[C@]12C)C(C)C ?
PfGluPho inh: -2; Apaf-1 inh: 15

How did Fc1ccc(C2C3=C(Nc4ncnn42)c2ccccc2OC3c2ccncc2)cc1 (stereo unspecified) do in these assays?
PfGluPho inh: 61*; Apaf-1 inh: 5; EBNA-1 inhibitor: -15; M18AAP inhibitor: -3; UBC13 polyUb: 15; ZTA DNA inh: -20; PfGluPho conf: 21

Results for COc1cccc(/C=N/NC(=O)CN(CCc2ccccc2)S(=O)(=O)c2ccc(NC(C)=O)cc2)c1 ?
PfGluPho inh: 17; Apaf-1 inh: 10; EBNA-1 inhibitor: -8; M18AAP inhibitor: 0; UBC13 polyUb: 11; ZTA DNA inh: -2

Results for Cc1ccc(S(=O)(=O)N2C[C@]3(O)C[C@@H]4C(=O)N(c5ccccc5)C(=O)[C@@H]4C[C@]3(OC(=O)NC3CCCC3)C2)cc1 ?
PfGluPho inh: -8

How did O=C(O)c1cccc(N2C(=O)C=CC2=O)c1 do in these assays?
PfGluPho inh: 76*; PfGluPho conf: 76*; Diaph ctr 10uM: 14; Diaph ctr 30uM: 13

What do the screens show for `O=C(Nc1cccc(Cl)c1)Nc1ccccc1C(=O)O`?
PfGluPho inh: 29; Apaf-1 inh: 5; EBNA-1 inhibitor: -3; M18AAP inhibitor: 13; UBC13 polyUb: -10; ZTA DNA inh: -2

Results for Cc1ccc(C2(C)NC(=O)N(CC(=O)Nc3nc(-c4ccccn4)cs3)C2=O)cc1 (stereo unspecified) ?
PfGluPho inh: 72*; Apaf-1 inh: 5; EBNA-1 inhibitor: -15; UBC13 polyUb: -7; ZTA DNA inh: 4; PfGluPho conf: 36

What do the screens show for `CCCOc1ccc2oc(=O)c3c(c2c1)CCCN3C(=O)CN1CCc2ccccc2C1`?
PfGluPho inh: 60*; Apaf-1 inh: 25; EBNA-1 inhibitor: -1; M18AAP inhibitor: 6; UBC13 polyUb: -1; ZTA DNA inh: -17; PfGluPho conf: 27

What do the screens show for `O=C(CNC(=O)C1COc2ccccc2O1)N/N=C\c1ccccc1Cl` (stereo unspecified)?
PfGluPho inh: 60*; Apaf-1 inh: 20; EBNA-1 inhibitor: -12; M18AAP inhibitor: 6; UBC13 polyUb: -2; ZTA DNA inh: -10; PfGluPho conf: -2

Results for O=C(NC1CCC(O)CC1)C1CCN(S(=O)(=O)c2c(Cl)cccc2Cl)CC1 (stereo unspecified) ?
PfGluPho inh: 1; Apaf-1 inh: -3; UBC13 polyUb: 5; ZTA DNA inh: 4

How did Cc1ccc(/C=C/C(=O)Nc2ccc(Oc3ccccc3)cc2)o1 do in these assays?
PfGluPho inh: 61*; EBNA-1 inhibitor: -6; M18AAP inhibitor: -18; ZTA DNA inh: 16; PfGluPho conf: 26

Results for CC1Cc2c([nH]c(=O)n(-c3ccccc3)c2=O)O1 (stereo unspecified) ?
PfGluPho inh: 3

Results for CC1=C(C(=O)N(C(C)C)C(C)C)CC(CC(=O)NCCc2ccccn2)C(=O)N1Cc1ccccc1 (stereo unspecified) ?
PfGluPho inh: 12

How did O=C1C=C(c2c(O)ccc3ccccc23)c2ccccc2C1=O do in these assays?
PfGluPho inh: 118*; PfGluPho conf: 111*; Diaph ctr 10uM: 96*; Diaph ctr 30uM: 97*

What do the screens show for `CCc1ccc(NC(=O)C(C)OC(=O)CC(NC(C)=O)c2ccccc2)cc1` (stereo unspecified)?
PfGluPho inh: 20; Apaf-1 inh: 6; EBNA-1 inhibitor: -12; M18AAP inhibitor: -2; UBC13 polyUb: -6; ZTA DNA inh: -8

Results for N#CC1=C(N)Oc2c(O)cc3ccccc3c2C1c1ccsc1 (stereo unspecified) ?
PfGluPho inh: 92*; Apaf-1 inh: -5; EBNA-1 inhibitor: 1; M18AAP inhibitor: 8; UBC13 polyUb: 9; ZTA DNA inh: 8; PfGluPho conf: 69*; Diaph ctr 10uM: 64*; Diaph ctr 30uM: 50

Results for O=[N+]([O-])c1ccc(Nc2ccccc2O)c([N+](=O)[O-])c1 ?
PfGluPho inh: 66*; PfGluPho conf: 27

Results for CC(C)=CCC/C(C)=C/C=N/NC(=O)c1ccccc1[N+](=O)[O-] ?
PfGluPho inh: 67*; Apaf-1 inh: -9; EBNA-1 inhibitor: 1; M18AAP inhibitor: 3; UBC13 polyUb: 8; ZTA DNA inh: 1; PfGluPho conf: 26

What do the screens show for `O=C(O)c1cc2ccccc2c2c1C(=O)c1ccccc1-2`?
PfGluPho inh: 3

Results for CC(C)C1=CC(=NS(=O)(=O)c2cccc([N+](=O)[O-])c2)C=C(C(C)C)C1=O ?
PfGluPho inh: 78*; Apaf-1 inh: 8; EBNA-1 inhibitor: 3; M18AAP inhibitor: -10; UBC13 polyUb: -3; ZTA DNA inh: 8; PfGluPho conf: 0

Results for CCc1sc(C(=O)Nc2nc(C)cs2)cc1C ?
PfGluPho inh: 61*; Apaf-1 inh: 4; M18AAP inhibitor: 16; UBC13 polyUb: 5; PfGluPho conf: 11
